According to article PMC8604242 (Clinical and Translational Science, 2021):
“Also recorded” adds a separate entry of the source. Where two headings read alike, the source gives them in different places.

What was measured:
human hepatocytes = details: cited from earlier work
BTK = details: cited from earlier work
[1] = test system: patients with relapsing MS; details: cited from earlier work
[2] = cited from earlier work
[3] = format: in vivo, human; details: for AUC0-t of total radioactivity, GM (GM CV, %) / AUC0–24h of total radioactivity, GM (GM CV, %) / Cmax of total radioactivity, GM (GM CV, %) / Tmax of total radioactivity, median (min, max): single 75-mg oral dose
Method in brief: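 After a single oral 75‑mg ¹⁴C dose in six healthy men, total radioactivity was measured by duplicate LSC. Plasma was spiked directly with cocktail; whole blood was solubilized and decolorized first. Plasma LLOQ was 9.91 ng eq/ml (30 dpm/ml), with sampling from 0.25 h postdose. Noncompartmental parameters used actual sampling times, with descriptive statistics.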

[4] = Metabolite profiling and identification in plasma, urine and feces; format: in vivo, human
Method in brief: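 UPLC‑HR‑MS (QTof) with the eluent fractionated every 7 s, off‑line microplate scintillation counting, and reconstructed radiochromatograms. Urine and feces were pooled per participant covering ≥90% of excreted radioactivity, excluding low‑radioactivity intervals. Plasma (1–24 h) was exhaustively extracted with ethanol/acetonitrile, evaporated under nitrogen at 37°C, and redissolved in ACN/MeOH/water 1+1+8. Nonextractable radioactivity was the precipitate counted by LSC, as % of total. AUCs were noncompartmental.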

[5] = Mass balance: excretion of total radioactivity in urine and feces; format: in vivo, human
Method in brief: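 Six healthy men received one oral 75‑mg solution (30 ml, ~3.6 MBq/~100 μCi ¹⁴C label), followed by two 50‑ml bottle rinses. Urine got scintillation cocktail directly. Feces were homogenized with equal weight of water, dried, and combusted with CO2 trapped in absorber. LSC was done in duplicate. Excretion was expressed against the administered radioactive dose over nominal collection intervals, with descriptive statistics.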

[6] = Plasma PK of evobrutinib by validated LC-MS/MS; format: in vivo, human
Method in brief: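 Unlabeled drug was measured in K2EDTA plasma (100 µL) by validated LC‑MS/MS with an isotopically labeled internal standard. LLOQ was 0.600 ng/ml, linear to 600 ng/ml with 1/x2‑weighted regression. Participants were six healthy men given a single oral 75‑mg solution dose. Noncompartmental Cmax, Tmax, AUC, t1/2, Vz/F and CL/F used actual sampling times. Parent AUC was related to plasma total‑radioactivity AUC.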

Safety = format: in vivo, human; details: single dose of ^14C-evobrutinib
rat hepatocytes = details: cited from earlier work
[7] = single 75-mg oral dose of ^14C-evobrutinib, six healthy men, within 168 h

## Nc1ncnc(NCC2CCN(C(=O)C(O)CO)CC2)c1-c1ccc(Oc2ccccc2)cc1 (centres unmarked) [evobrutinib‐diol]
Human hepatocytes
  Rank among metabolites in human hepatocytes: main metabolite

## C=CC(=O)N1CCC(CNc2ncnc(N)c2-c2ccc(Oc3ccccc3)cc2)CC1 [evobrutinib]
BTK; 25 mg, multiple daily dosing, healthy participants
  BTK occupancy after multiple daily dosing: Full BTK occupancy
BTK; doses of greater than or equal to 100 mg
  BTK occupancy at 96 h: greater than 50%
BTK; reached within ~ 4 h after single doses of greater than or equal to 200 mg
  Maximum BTK occupancy: > 90%
[1]; 75 mg q.d. and b.i.d., over 24 weeks
  Total number of gadolinium-enhancing lesions on T1-weighted MRI versus placebo: significantly reduced
[1]
  Severity of the majority of TEAEs: mild or moderate
Human hepatocytes; rat and human hepatocytes
  Number of different metabolites formed: 23
[2]; 25–200 mg doses
  Half-life: 1.8 to 2.6 h
[2]; after multiple-dosing, 13 participants
  Participants with treatment-emergent adverse events: 48.1%
[2]; after single-dosing, nine participants
  Participants with treatment-emergent adverse events: 25%
[2]
  Severity of most TEAEs: mild
[2]; healthy participants
  Half-life: ~ 2 h
  Time to reach maximum plasma concentration (Tmax): ~ 0.5 h
[2]; single 25-500 mg, 25-200 mg q.d. for 14 days
  Dose-proportionality, accumulation and time-dependency of PK: dose‐proportional, with no accumulation or time‐dependency with repeat dosing
[3]; at 72 and 96 h postdose
  Mean blood to plasma ratio of total radioactivity: 1.6
[3]; at 0.25 h postdose
  Mean blood to plasma ratio of total radioactivity: 0.6
[3]; plasma, postdose
  Time of individual maximum total radioactivity concentration in plasma, range: 0.25 to 1 h
[3]; plasma
  AUC0-t of total radioactivity, GM (GM CV, %): 3915 (32.7) ng (eq) h/ml
  AUC0–24h of total radioactivity, GM (GM CV, %): 2805 (14.8) ng (eq) h/ml
  Cmax of total radioactivity, GM (GM CV, %): 1047 (22.8) ng eq/ml
  Tmax of total radioactivity, median (min, max): 0.5 h
[3]; plasma, listed as 14C‐radiolabeled evobrutinib
  Tmax of total radioactivity, median (min, max): 0.50 (0.25, 1.00) h
[3]; whole blood
  AUC0-t of total radioactivity, GM (GM CV, %): 4944 (13.6) ng (eq) h/ml
  AUC0–24h of total radioactivity, GM (GM CV, %): 2001 (9.9) ng (eq) h/ml
  Cmax of total radioactivity, GM (GM CV, %): 623 (25.5) ng eq/ml
  Tmax of total radioactivity, median (min, max): 0.5 h
[3]; whole blood, listed as 14C‐radiolabeled evobrutinib
  Tmax of total radioactivity, median (min, max): 0.50 (0.25, 1.00) h
[4]; feces
  Number of metabolites detected and elucidated in feces: 30
[4]; in vivo
  Number of phase I metabolites fully or partially elucidated: 40
  Number of phase II metabolites fully or partially elucidated: 18
  Total number of metabolites identified in urine, feces, and plasma: 58
[4]; plasma
  Number of metabolites detected and elucidated in plasma: 24
[4]; plasma, after exhaustive extraction
  Geometric mean AUC0–24 of nonextractable radioactivity: 1085 h٠ng eq/ml
[4]; pooled feces
  Unchanged evobrutinib in feces: not detected
[4]; pooled urine
  Unchanged evobrutinib in urine metabolite profiles: not detected
[4]; urine
  Number of metabolites detected and elucidated in urine: 41
[5]; single 75-mg oral dose
  Unchanged evobrutinib in excreta (urine or feces): No unchanged evobrutinib was detected; also recorded: No unchanged evobrutinib was recovered
[5]; [7]
  Total radioactivity excreted in feces, arithmetic mean percentage of dose: 71.0%
  Total radioactivity excreted in urine, arithmetic mean percentage of dose: 20.6%
[5]; single 75-mg oral dose, 0-96 h
  Radioactive dose excreted in feces within 96 h, range: 66.4–73.5%
[5]; single 75-mg oral dose, urine plus feces, first 72 h
  Total radioactivity excreted within 72 h after administration (mean): 85.3%
[5]; single 75-mg oral dose, urine plus feces, within 96 h
  Mean total radioactivity recovery within 96 h: 89.7%
[5]; single 75-mg oral dose, urine plus feces, within 168 h
  Mean total radioactivity recovery: 91.6%
[6]; human, plasma, po, 75 mg
  Cmax: 0.321 µg/mL
  Half-life: 79.8 min
  Vd/F: 381 L
[6]; plasma, postdose
  Time of individual maximum evobrutinib plasma concentration, range: 0.25 to 0.50 h
[6]; plasma, single 75-mg oral dose
  AUC0-t of evobrutinib, GM (GM CV, %): 375 (19.4) ng (eq) h/ml
  AUC0–24h of evobrutinib, GM (GM CV, %): 378 (19.4) ng (eq) h/ml
  CL/F, GM (GM CV, %): 199 (19.4) L/h
  Tmax of evobrutinib, median (min, max): 0.5 h
[6]; plasma, single 75-mg oral dose, listed as Evobrutinib
  Tmax of evobrutinib, median (min, max): 0.50 (0.25, 0.55) h
[6]; single dose
  Parent drug share of total radioactivity plasma exposure (AUC): 10–13%
Safety
  Nausea, headache, epistaxis, and nasopharyngitis, number of participants each: 1 participant each
  Oropharyngeal pain, number of participants: 2 participants
  Serious AEs, deaths, or withdrawals: no serious AEs, deaths, or withdrawals
  Severity and relatedness of AEs: mild and not considered study treatment related
Safety; four of six participants
  Participants who experienced an adverse event: 67%

## hydroxyl‐evobrutinib
Rat hepatocytes
  Rank among metabolites in rat hepatocytes: most abundant metabolite
